# From ChEMBL document CHEMBL1137722, “Synthesis and pharmacological evaluation of a novel series of 5-(substituted)aryl-3-(3-coumarinyl)-1-phenyl-2-pyrazolines as novel anti-inflammatory and analgesic agents” (Eur J Med Chem, 2009)
# Tests used:
# [1] = tested on: Mus musculus; experiment: Acute toxicity in albino mouse assessed as mortality up to 2000 mg/kg, po after 24 hrs; format: organism-based; set-up: dose 2000 mg/kg, route oral; settings: in vivo
# Outline: (§1)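 Albino mice of either sex (20–25 g), 12 groups of six, fasted 24 h with water available. Given oral doses rising through 10, 20, 100, 200, 1000 and 2000 mg/kg. Watched continuously for 3 h for behavioural, neurological and autonomic signs, then every 30 min for the next 3 h, then up to 24 h or until death. Guideline: OECD.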
# [2] = tested on: Rattus norvegicus; experiment: Antipyretic activity in yeast-induced pyrexia albino rat model assessed as mean rectal temperature at 200 mg/kg, po administered 30 mins after 18 hrs of yeast challenge measured after 1 hr postdosing (Rvb=39.4 degC); format: functional
# [3] = tested on: Mus musculus; experiment: Analgesic activity in albino mouse assessed as protection against glacial acetic acid-induced writhing response at 200 mg/kg, po pretreated 0.5 hrs before glacial acetic acid challenge measured for 15 mins; format: functional
# Outline: (§2)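 Albino mice of either sex (20–25 g). Mice were pre-screened the day before for writhing, and only responders were used. Compound was given orally as a suspension in 0.5% sodium CMC 30 min before glacial acetic acid challenge. Stretching episodes were counted for 15 min. Results are the group mean, n=6, with % protection against control.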
# [4] = tested on: Rattus norvegicus; experiment: Antiinflammatory activity in albino rat acute inflammatory model assessed as inhibition of carrageenan-induced paw edema at 200 mg/kg, po dosed 1 hr before carrageenan challenge measured after 2 hrs relative to control; format: functional
# Outline: (§3)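 Male albino rats (170–220 g), fasted at least 12 h with water available, groups of six. Oral dosing with 0.5% sodium CMC vehicle control. One hour later, 0.05 ml of 1% carrageenan was injected subplantar into the left hind paw. Paw volume was measured by digital plethysmometer at 0, 2 and 4 h. % inhibition = [1 − treated/control edema volume] × 100, n=6.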
# [5] = tested on: Rattus norvegicus; experiment: Antiinflammatory activity in albino rat acute inflammatory model assessed as inhibition of carrageenan-induced paw edema at 200 mg/kg, po dosed 1 hr before carrageenan challenge measured after 4 hrs relative to control; format: functional; outline: as §3
# [6] = tested on: Rattus norvegicus; experiment: Antiinflammatory activity in albino rat chronic arthritis model assessed as inhibition of Freund's adjuvant-induced paw edema at 200 mg/kg, po administered on day 16 to 19 post Freund's adjuvant challenge measured on day 19 relative to control; format: functional
# Outline: (§4)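 Male albino rats (150–230 g) received 0.1 ml heat-killed M. tuberculosis (Freund's complete adjuvant) into the left hind footpad on day 1. Rats with developed arthritis on day 15 were split into groups of six. Dosing was oral, days 16–19, with 1 ml 0.5% sodium CMC as control. Paw volume, body weight and secondary lesions were recorded daily. % inhibition was calculated from day 15, n=6.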
# [7] = tested on: Rattus norvegicus; experiment: Antipyretic activity in yeast-induced pyrexia albino rat model assessed as mean rectal temperature at 200 mg/kg, po administered 30 mins after 18 hrs of yeast challenge measured after 2 hrs postdosing (Rvb=39.2 degC); format: functional
# [8] = tested on: Rattus norvegicus; experiment: Antipyretic activity in yeast-induced pyrexia albino rat model assessed as mean rectal temperature at 200 mg/kg, po administered 30 mins after 18 hrs of yeast challenge measured after 3 hrs postdosing (Rvb=38.9 degC); format: functional
# [9] = tested on: Rattus norvegicus; experiment: Antipyretic activity in yeast-induced pyrexia albino rat model assessed as mean rectal temperature at 200 mg/kg, po administered 30 mins after 18 hrs of yeast challenge measured after 4 hrs postdosing (Rvb=38.7 degC); format: functional
# [10] = tested on: Rattus norvegicus; experiment: Antipyretic activity in yeast-induced pyrexia albino rat model assessed as mean rectal temperature at 200 mg/kg, po administered 30 mins after 18 hrs of yeast challenge measured after 5 hrs postdosing (Rvb=38.2 degC); format: functional
# [11] = tested on: Rattus norvegicus; experiment: Antipyretic activity in yeast-induced pyrexia albino rat model assessed as temperature index measured by sum of mean rectal temperature changes from 0 to 5 hrs at 200 mg/kg, po administered 30 mins after 18 hrs of yeast challenge (Rvb=39.6 degC); format: functional
# [12] = tested on: Rattus norvegicus; experiment: Gastrointestinal toxicity in starved albino rat stress model assessed as ulcer index at 200 mg/kg, po after 7 hrs; format: organism-based; set-up: dose 200 mg/kg, route oral; settings: in vivo
# Outline: (§5)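 Albino rats of either sex, 170–250 g, six per group, starved 48 h with water ad libitum. Dosed orally as a suspension in 0.5% sodium CMC, test compounds at 200 mg/kg b.w. Killed 7 h later. Stomach opened along the greater curvature and everted. Ulcer index from lesion counts in five size classes, ranging from pinpoint to >4 mm diameter.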
# [13] = Acute toxicity in po dosed albino mouse assessed as maximum tolerated dose; format: organism-based; settings: in vivo; outline: as §1
# [14] = tested on: Rattus norvegicus; experiment: Antipyretic activity in yeast-induced pyrexia albino rat model assessed as temperature index measured by sum of mean rectal temperature changes from 0 to 5 hrs at 200 mg/kg, po administered 30 mins after 18 hrs of yeast challenge (Rvb=39.4 degreeC); format: functional
# [15] = tested on: Rattus norvegicus; experiment: Antipyretic activity in yeast-induced pyrexia albino rat model assessed as temperature index measured by sum of mean rectal temperature changes from 0 to 5 hrs at 200 mg/kg, po administered 30 mins after 18 hrs of yeast challenge (Rvb=39.2 degC); format: functional
# [16] = tested on: Mus musculus; experiment: Acute toxicity in albino mouse assessed as behavioral response up to 2000 mg/kg, po after 24 hrs; format: organism-based; set-up: dose 2000 mg/kg, route oral; settings: in vivo; outline: as §1
# [17] = tested on: Rattus norvegicus; experiment: Antipyretic activity in yeast-induced pyrexia albino rat model assessed as temperature index measured by sum of mean rectal temperature changes from 0 to 5 hrs at 200 mg/kg, po administered 30 mins after 18 hrs of yeast challenge (Rvb=39.3 degC); format: functional
# [18] = tested on: Rattus norvegicus; experiment: Antipyretic activity in yeast-induced pyrexia albino rat model assessed as mean rectal temperature at 135 mg/kg, po administered 30 mins after 18 hrs of yeast challenge measured after 2 hrs postdosing (Rvb=39.2 degC); format: functional
# [19] = tested on: Rattus norvegicus; experiment: Antipyretic activity in yeast-induced pyrexia albino rat model assessed as mean rectal temperature at 135 mg/kg, po administered 30 mins after 18 hrs of yeast challenge measured after 3 hrs postdosing (Rvb=38.9 degC); format: functional
# [20] = tested on: Rattus norvegicus; experiment: Antipyretic activity in yeast-induced pyrexia albino rat model assessed as mean rectal temperature at 135 mg/kg, po administered 30 mins after 18 hrs of yeast challenge measured after 4 hrs postdosing (Rvb=38.7 degC); format: functional
# [21] = tested on: Rattus norvegicus; experiment: Antipyretic activity in yeast-induced pyrexia albino rat model assessed as mean rectal temperature at 135 mg/kg, po administered 30 mins after 18 hrs of yeast challenge measured after 5 hrs postdosing (Rvb=38.2 degC); format: functional
# [22] = tested on: Rattus norvegicus; experiment: Antipyretic activity in yeast-induced pyrexia albino rat model assessed as mean rectal temperature at 135 mg/kg, po administered 30 mins after 18 hrs of yeast challenge measured after 1 hr postdosing (Rvb=39.4 degreeC); format: functional
# [23] = tested on: Rattus norvegicus; experiment: Antipyretic activity in yeast-induced pyrexia albino rat model assessed as temperature index measured by sum of mean rectal temperature changes from 0 to 5 hrs at 135 mg/kg, po administered 30 mins after 18 hrs of yeast challenge (Rvb=39.0 degC); format: functional
# [24] = tested on: Rattus norvegicus; experiment: Antiinflammatory activity in albino rat acute inflammatory model assessed as inhibition of carrageenan-induced paw edema at 13.5 mg/kg, po dosed 1 hr before carrageenan challenge measured after 2 hrs relative to control; format: functional; outline: as §3
# [25] = tested on: Rattus norvegicus; experiment: Antiinflammatory activity in albino rat acute inflammatory model assessed as inhibition of carrageenan-induced paw edema at 13.5 mg/kg, po dosed 1 hr before carrageenan challenge measured after 4 hrs relative to control; format: functional; outline: as §3
# [26] = tested on: Rattus norvegicus; experiment: Antiinflammatory activity in albino rat chronic arthritis model assessed as inhibition of Freund's adjuvant-induced paw edema at 13.5 mg/kg, po administered on day 16 to 19 post Freund's adjuvant challenge measured on day 19 relative to control; format: functional; outline: as §4
# [27] = tested on: Mus musculus; experiment: Analgesic activity in albino mouse assessed as protection against glacial acetic acid-induced writhing response at 30 mg/kg, po pretreated 0.5 hrs before glacial acetic acid challenge measured for 15 mins; format: functional; outline: as §2
# [28] = tested on: Rattus norvegicus; experiment: Gastrointestinal toxicity in starved po dosed albino rat stress model assessed as ulcer index after 7 hrs; format: organism-based; settings: in vivo; outline: as §5
Compound,Activity [1],inhibition in vivo at 200 mg/kg [4],inhibition in vivo at 200 mg/kg [5],MTD [13],Activity [16],further results
COc1cccc([C@H]2CC(c3cc4ccccc4oc3=O)=NN2c2ccccc2)c1,Non-toxic,38.3%,61.5%,2000 mg/kg,,Activity [2]: 39.4 °C; Activity [3]: 35%; inhibition in vivo at 200 mg/kg [6]: 20.9%; Activity [7]: 38.8 °C; Activity [8]: 38.6 °C; Activity [9]: 38.2 °C; Activity [10]: 37.9 °C; Activity [11]: -5.1 °C; UI [12]: 2.12
O=c1oc2ccccc2cc1C1=NN(c2ccccc2)[C@@H](c2ccc(F)cc2)C1,Non-toxic,44.9%,66.7%,2000 mg/kg,,Activity [2]: 39.2 °C; Activity [3]: 55%; inhibition in vivo at 200 mg/kg [6]: 40.5%; Activity [7]: 38.3 °C; Activity [8]: 37.9 °C; Activity [9]: 37.7 °C; Activity [10]: 37.1 °C; Activity [14]: -6.6 °C; UI [12]: 1.66
O=c1oc2ccccc2cc1C1=NN(c2ccccc2)[C@@H](c2ccc(Cl)cc2Cl)C1,Non-toxic,56.7%,67.5%,2000 mg/kg,,Activity [2]: 38.9 °C; Activity [3]: 59%; inhibition in vivo at 200 mg/kg [6]: 45.4%; Activity [7]: 38.6 °C; Activity [8]: 38.1 °C; Activity [9]: 37.8 °C; Activity [10]: 37.2 °C; Activity [15]: -5.4 °C; UI [12]: 2.67
COc1ccc([C@H]2CC(c3cc4ccccc4oc3=O)=NN2c2ccccc2)cc1,Non-toxic,24.8%,36.2%,,Toxic,
O=c1oc2ccccc2cc1C1=NN(c2ccccc2)[C@@H](c2cccc([N+](=O)[O-])c2)C1,Non-toxic,26.1%,31.2%,,Toxic,
O=c1oc2ccccc2cc1C1=NN(c2ccccc2)[C@@H](c2ccc(Cl)cc2)C1,Non-toxic,39.2%,64.7%,2000 mg/kg,,Activity [2]: 39.1 °C; Activity [3]: 41%; inhibition in vivo at 200 mg/kg [6]: 39.1%; Activity [7]: 38.9 °C; Activity [8]: 38.5 °C; Activity [9]: 38.1 °C; Activity [10]: 38 °C; Activity [17]: -3.9 °C; UI [12]: 2.33
CN(C)c1ccc([C@H]2CC(c3cc4ccccc4oc3=O)=NN2c2ccccc2)cc1,Non-toxic,28.4%,40.1%,,Toxic,
O=c1oc2ccccc2cc1C1=NN(c2ccccc2)[C@@H](c2ccc(O)cc2)C1,Non-toxic,28.8%,34.6%,2000 mg/kg,,
CC(=O)Nc1ccc(O)cc1 [ACETAMINOPHEN],,,,,,Activity [18]: 38 °C; Activity [19]: 37.6 °C; Activity [20]: 37.3 °C; Activity [21]: 37 °C; Activity [22]: 38.4 °C; Activity [23]: -6.7 °C
O=C(O)Cc1ccccc1Nc1c(Cl)cccc1Cl [DICLOFENAC],,,,,,inhibition in vivo at 13.5 mg/kg [24]: 63.7%; inhibition in vivo at 13.5 mg/kg [25]: 78.7%; inhibition in vivo at 13.5 mg/kg [26]: 53%
O=c1oc2ccccc2cc1C1=NN(c2ccccc2)[C@@H](/C=C/c2ccccc2)C1,Non-toxic,26.7%,42.5%,,Toxic,
O=c1oc2ccccc2cc1C1=NN(c2ccccc2)[C@@H](c2ccccc2[N+](=O)[O-])C1,Non-toxic,24.7%,26.6%,,Toxic,
CC(=O)Oc1ccccc1C(=O)O [ASPIRIN],,,,,,Activity [27]: 67%; UI [28]: 4.33
Cc1ccc([C@H]2CC(c3cc4ccccc4oc3=O)=NN2c2ccccc2)cc1,Non-toxic,30.1%,38%,,Toxic,
O=c1oc2ccccc2cc1C1=NN(c2ccccc2)[C@@H](c2ccccc2)C1,Non-toxic,27.2%,32.7%,2000 mg/kg,,
